Source: ChEMBL document CHEMBL1154971, “Synthesis and evaluation of opioid receptor-binding affinity of elaeocarpenine and its analogs” (Bioorg Med Chem Lett, 2010)

How the values were obtained:
Mu-type opioid receptor = Mu-type opioid receptor (Homo sapiens, UniProt P35372); assay: Displacement of [3H]DAMGO from human mu opioid receptor expressed in HEK293 cells; type: cell-based
Procedure, shortened: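 Radioligand competition binding against [³H]DAMGO on human μ-opioid receptor in transfected HEK-293 cells; affinity derived from displacement of the tritiated ligand.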

[1] = biological target: Kappa-type opioid receptor (Rattus norvegicus, UniProt P34975); assay: Displacement of [3H]U69593 from rat kappa opioid receptor expressed in CHO cells
[2] = biological target: Delta-type opioid receptor (Homo sapiens, UniProt P41143); assay: Displacement of [3H]DADLE from human delta opioid receptor expressed in CHO cells
Sequence of Delta-type opioid receptor (P41143 whole entry): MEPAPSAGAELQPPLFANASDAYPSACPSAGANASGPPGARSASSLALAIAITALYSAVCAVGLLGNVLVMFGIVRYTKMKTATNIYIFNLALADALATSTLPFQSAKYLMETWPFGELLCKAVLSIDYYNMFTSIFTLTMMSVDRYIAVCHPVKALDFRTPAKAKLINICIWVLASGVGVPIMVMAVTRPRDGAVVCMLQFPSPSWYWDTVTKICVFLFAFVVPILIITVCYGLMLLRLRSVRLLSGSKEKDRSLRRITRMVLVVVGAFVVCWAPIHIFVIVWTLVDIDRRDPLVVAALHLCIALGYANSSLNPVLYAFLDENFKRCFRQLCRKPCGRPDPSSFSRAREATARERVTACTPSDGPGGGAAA

Sequence of Kappa-type opioid receptor (P34975 whole entry): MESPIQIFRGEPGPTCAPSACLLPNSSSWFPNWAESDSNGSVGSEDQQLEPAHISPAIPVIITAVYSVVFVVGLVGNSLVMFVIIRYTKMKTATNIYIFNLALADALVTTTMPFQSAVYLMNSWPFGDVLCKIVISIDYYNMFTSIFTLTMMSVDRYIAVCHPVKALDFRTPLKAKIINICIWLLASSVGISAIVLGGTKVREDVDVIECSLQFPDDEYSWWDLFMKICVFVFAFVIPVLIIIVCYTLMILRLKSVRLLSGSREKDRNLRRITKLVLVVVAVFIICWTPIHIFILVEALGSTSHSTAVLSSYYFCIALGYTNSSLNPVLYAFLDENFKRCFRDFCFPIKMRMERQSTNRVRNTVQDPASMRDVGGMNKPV
Sequence of Mu-type opioid receptor (P35372 whole entry): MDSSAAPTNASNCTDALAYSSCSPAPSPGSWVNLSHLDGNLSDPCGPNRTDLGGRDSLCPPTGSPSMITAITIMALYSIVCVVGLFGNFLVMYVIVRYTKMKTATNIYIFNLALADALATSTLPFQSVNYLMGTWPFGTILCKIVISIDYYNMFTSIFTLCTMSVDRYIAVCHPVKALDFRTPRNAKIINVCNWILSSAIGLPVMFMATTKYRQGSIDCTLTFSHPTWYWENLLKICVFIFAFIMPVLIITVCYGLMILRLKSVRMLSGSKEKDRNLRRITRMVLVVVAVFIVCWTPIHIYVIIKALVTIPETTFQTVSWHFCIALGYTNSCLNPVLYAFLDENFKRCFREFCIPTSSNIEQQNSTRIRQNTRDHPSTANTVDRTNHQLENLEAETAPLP

For Cc1cccc(O)c1C(=O)C1=CCCN2CCC[C@@H]12, the Ki (Mu-type opioid receptor) was 45 µM, the Ki [1] was 24 µM and the Ki [2] was 94 µM.
Compound COc1cccc(C)c1C(=O)C1=CCCN2CCC[C@@H]12 has a Ki (Mu-type opioid receptor) of over 200 µM, a Ki [1] of 20 µM and a Ki [2] of over 200 µM.
O=C(C1=CCCN2CCC[C@@H]12)c1ccccc1O gave a Ki (Mu-type opioid receptor) of 49 µM, a Ki [1] of 83 µM and a Ki [2] of over 200 µM.
Cc1cccc(O)c1C(=O)C1=CCCCN2CCC[C@@H]12 gave a Ki (Mu-type opioid receptor) of 13 µM and a Ki [2] of over 200 µM.
Cc1cccc(O)c1C(=O)C1=CCN2CCC[C@@H]12 was tested, and the Ki (Mu-type opioid receptor) was 3.2 µM, the Ki [1] was 35 µM and the Ki [2] was over 200 µM.
Cc1cccc(O)c1C(=O)C1=CCCN2CCC[C@H]12 [ELAEOCARPENINE] showed a Ki (Mu-type opioid receptor) of 18 µM, a Ki [1] of 12 µM and a Ki [2] of 14 µM.
